Measured values as given in ChEMBL document CHEMBL1130287, “Potent and selective non-benzodioxole-containing endothelin-A receptor antagonists” (J Med Chem, 1997).

What was measured:
[1] = target: T1, Endothelin receptor type B (Sus scrofa, UniProt P35463); assay: Binding affinity towards endothelin B receptor in porcine cerebellar tissue using [125I]-ET-1 as radioligand.
T1 sequence (P35463 whole entry): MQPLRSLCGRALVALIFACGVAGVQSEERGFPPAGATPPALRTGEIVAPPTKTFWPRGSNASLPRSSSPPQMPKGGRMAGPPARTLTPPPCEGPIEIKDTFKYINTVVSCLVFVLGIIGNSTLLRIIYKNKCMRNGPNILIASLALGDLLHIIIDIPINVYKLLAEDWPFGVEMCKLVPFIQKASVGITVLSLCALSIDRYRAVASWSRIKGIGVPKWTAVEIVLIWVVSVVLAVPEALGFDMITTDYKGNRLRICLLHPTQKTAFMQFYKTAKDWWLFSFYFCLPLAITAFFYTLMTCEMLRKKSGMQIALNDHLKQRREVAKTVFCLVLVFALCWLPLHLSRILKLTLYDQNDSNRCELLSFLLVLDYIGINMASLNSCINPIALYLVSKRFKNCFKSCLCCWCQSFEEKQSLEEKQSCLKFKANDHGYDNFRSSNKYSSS
Outline: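 Membranes from porcine cerebellar tissue (ETB), kept at 4 °C and stored in Tris/NaCl/MgCl2 buffer pH 7.4 with protease inhibitors. Bound and free separated by glass-fiber filtration. Nonspecific binding measured with 1 μM ET-1.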

[2] = target: T2, Endothelin-1 receptor (Rattus norvegicus, UniProt P26684); assay: Binding affinity towards endothelin A receptor in prolactin secreting rat pituitary cells using [125I]ET1 as radioligand.; format: cell-based, Pituitary gland cell
T2 sequence (P26684 whole entry): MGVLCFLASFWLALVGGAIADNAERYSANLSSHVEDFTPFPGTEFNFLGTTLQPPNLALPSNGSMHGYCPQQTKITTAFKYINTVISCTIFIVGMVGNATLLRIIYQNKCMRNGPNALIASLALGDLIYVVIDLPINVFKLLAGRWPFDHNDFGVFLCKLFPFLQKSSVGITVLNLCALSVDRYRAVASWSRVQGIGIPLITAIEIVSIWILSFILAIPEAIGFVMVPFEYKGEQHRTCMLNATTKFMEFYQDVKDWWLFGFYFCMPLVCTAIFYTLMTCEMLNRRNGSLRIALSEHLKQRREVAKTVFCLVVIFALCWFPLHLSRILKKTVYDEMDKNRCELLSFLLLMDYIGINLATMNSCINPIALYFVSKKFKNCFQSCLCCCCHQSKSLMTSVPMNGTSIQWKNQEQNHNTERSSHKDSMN
Outline: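 Membranes from rat MMQ pituitary cells (predominantly ETA), kept at 4 °C and stored in Tris/NaCl/MgCl2 buffer pH 7.4 with protease inhibitors. Bound ligand separated by vacuum filtration on glass fiber. Nonspecific binding defined with 1 μM ET-1.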

[3] = Maximum concentration of compound in plasma administered orally to rats; format: ADME, organism-based; set-up: route oral; settings: rat, po
Outline: (§1)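 Male Sprague–Dawley rats, n = 4 per group. Vehicle: ethanol:propylene glycol:D5W (20:30:50) with 1 mol equiv NaOH. Dosing: 5 mg/kg iv jugular bolus, or 10 mg/kg oral gavage. Tail-vein plasma sampled 0.1 (iv only) to 12 h and analyzed by HPLC after extraction. Trapezoidal AUC extrapolated to infinity. F from dose-corrected oral versus iv AUC.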

[4] = Area under curve was determined in portal blood of rat when administered intradermally; format: ADME, organism-based; set-up: concentration or dose not given beside the values; settings: in the assay text read “intraduodenally” for “intradermally”
Outline: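 Male Sprague–Dawley rats (~225 g), fasted overnight and anesthetized with inactin (100 mg/kg ip). Pylorus ligated; carotid and portal vein catheterized. Intraduodenal dose 10 mg/kg at t = 0. Portal blood drawn at 10, 30 and 60 min; drug measured by HPLC-UV at 226 nm against plasma standards (0.01–50 μg/mL). AUC calculated by trapezoidal rule.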

[5] = Oral bioavailability in rat; format: ADME, organism-based; settings: in vivo; outline: as §1
[6] = Time taken to decrease the plasma concentration to half of the maximum concentration when compound was administered intravenously in rats; format: ADME, organism-based; settings: rat, iv; outline: as §1
[7] = Area under curve was determined in carotid blood of rat when administered intraduodenally; set-up: concentration or dose not given beside the values

SMILES	IC50 [1] [nM]	IC50 [2] [nM]	Cmax [3] [ng/mL]	AUC [4] [ng·h/mL]	bioavailability [5] [%]	half-life [6] [h]	AUC [7] [ng·h/mL]
CCCCN(CCCC)C(=O)CN1C[C@H](c2ccc3c(c2)CCO3)[C@@H](C(=O)O)[C@@H]1c1ccc(OC)cc1	2600	0.6	1500	8830	33	1.1	3000
CCCN(C)C(=O)CN1C[C@H](c2ccc(OC)cc2OC)[C@@H](C(=O)O)[C@@H]1c1ccc(OC)cc1	72000	407					
CCCCN(CCCC)C(=O)CN1C[C@H](c2ccc(OC)cc2OC)[C@@H](C(=O)O)[C@@H]1c1ccc(OC)cc1	48000	3.7					
CCCCN(CCCC)C(=O)CN1C[C@H](c2ccc3ccoc3c2)[C@@H](C(=O)O)[C@@H]1c1ccc(OC)cc1	5000	0.7	4700	9000	38	4.7	6170
CCCCN(CCCC)C(=O)CN1C[C@H](c2ccc3occc3c2)[C@@H](C(=O)O)[C@@H]1c1ccc(OC)cc1	5100	0.5	1600	4000	39	3.2	2330
CCCCN(CCCC)C(=O)CN1C[C@H](c2ccc(F)c(F)c2)[C@@H](C(=O)O)[C@@H]1c1ccc(OC)cc1	17000	1.5					
CCCCN(CCCC)C(=O)CN1C[C@H](c2cccnc2)[C@@H](C(=O)O)[C@@H]1c1ccc(OC)cc1	> 100000	930					
CCCCN(CCCC)C(=O)CN1C[C@H](c2ccc(OC)cc2)[C@@H](C(=O)O)[C@@H]1c1ccc(OC)cc1	4100	1.3					
CCCCN(CCCC)C(=O)CN1C[C@H](c2ccc3c(c2)OCCO3)[C@@H](C(=O)O)[C@@H]1c1ccc(OC)cc1		0.8					
CCCCN(CCCC)C(=O)CN1C[C@H](c2ccc(F)cc2)[C@@H](C(=O)O)[C@@H]1c1ccc(OC)cc1	77000	14					
CCCCN(CCCC)C(=O)CN1C[C@H](c2ccc3c(c2)OCC3)[C@@H](C(=O)O)[C@@H]1c1ccc(OC)cc1	960	1	4000	12200	68	4.7	6170
CCCCN(CCCC)C(=O)CN1C[C@H](c2cccc(F)c2)[C@@H](C(=O)O)[C@@H]1c1ccc(OC)cc1	16000	5					
CCCCN(CCCC)C(=O)CN1C[C@H](c2ccc3c(c2)CCC3)[C@@H](C(=O)O)[C@@H]1c1ccc(OC)cc1		1.5					
CCCCN(CCCC)C(=O)CN1C[C@H](c2cccc3occc23)[C@@H](C(=O)O)[C@@H]1c1ccc(OC)cc1	11000	2					
CCCCN(CCCC)C(=O)CN1C[C@H](c2ccc3c(c2)OCO3)[C@@H](C(=O)O)[C@@H]1c1ccc(OC)cc1			3200	10700	68	3.5	5830

The next lines start with the values.

IC50 [1] [nM]	IC50 [2] [nM]	Cmax [3] [ng/mL]	AUC [4] [ng·h/mL]	bioavailability [5] [%]	half-life [6] [h]	AUC [7] [ng·h/mL]	SMILES
19000	130						CCCN(C)C(=O)CN1C[C@H](c2ccc3c(c2)CCO3)[C@@H](C(=O)O)[C@@H]1c1ccc(OC)cc1
31000	730						CCCN(C)C(=O)CN1C[C@H](c2ccc(OC)c(OC)c2)[C@@H](C(=O)O)[C@@H]1c1ccc(OC)cc1
35000	310						CCCN(C)C(=O)CN1C[C@H](c2ccc(F)c(F)c2)[C@@H](C(=O)O)[C@@H]1c1ccc(OC)cc1
6400	137						CCCN(C)C(=O)CN1C[C@H](c2ccc3c(c2)OCC3)[C@@H](C(=O)O)[C@@H]1c1ccc(OC)cc1
35000	130						CCCN(C)C(=O)CN1C[C@H](c2ccc3c(c2)OCCO3)[C@@H](C(=O)O)[C@@H]1c1ccc(OC)cc1
35000	5100						CCCN(C)C(=O)CN1C[C@H](c2ccc3cc[nH]c3c2)[C@@H](C(=O)O)[C@@H]1c1ccc(OC)cc1
> 100000							CCCN(C)C(=O)CN1C[C@H](c2ccccc2)[C@@H](C(=O)O)[C@@H]1c1ccc(OC)cc1
25000	2300						CCCN(C)C(=O)CN1C[C@H](c2ccc3ccccc3c2)[C@@H](C(=O)O)[C@@H]1c1ccc(OC)cc1
11000	310						CCCN(C)C(=O)CN1C[C@H](c2ccc3c(c2)CCC3)[C@@H](C(=O)O)[C@@H]1c1ccc(OC)cc1
13000	258						CCCN(C)C(=O)CN1C[C@H](c2ccc3ccoc3c2)[C@@H](C(=O)O)[C@@H]1c1ccc(OC)cc1
	1700						CCCN(C)C(=O)CN1C[C@H](c2cccc(OC)c2)[C@@H](C(=O)O)[C@@H]1c1ccc(OC)cc1
34000							CCCN(C)C(=O)CN1C[C@H](c2cccc3occc23)[C@@H](C(=O)O)[C@@H]1c1ccc(OC)cc1
16000	176						CCCN(C)C(=O)CN1C[C@H](c2ccc(OC)cc2)[C@@H](C(=O)O)[C@@H]1c1ccc(OC)cc1
32000	2300						CCCN(C)C(=O)CN1C[C@H](c2cccc3ccccc23)[C@@H](C(=O)O)[C@@H]1c1ccc(OC)cc1
